OX1R antag-1: blocks the human orexin 1 receptor | inhibition, % at 6.6 µM | OX1R-expressing cells, FRET antagonist read-out | O43613 | 1.8% of 330,000 active; in the data active = inhibition mostly above about 38%, no sharp cut-off; inactive = mostly below about 40%;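 note: 0% = agonist challenge alone and 100% = reference antagonist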
CHO parental Ca: counter-screen: ATP calcium response change in parental CHO cells | parental CHO-K1, ATP-induced calcium, Fluo-8 fluorescence | inhibition, % at 5.6 µM | 0.63% of 330,000 active;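 active = inhibition above that plate's mean sample inhibition plus 3 SD, cut at about 26% in these data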;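 note: 0% = ATP-challenged DMSO wells and 100% = DMSO wells without ATP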
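Test system: parental CHO cells; detection: calcium-sensitive Fluo-8 fluorescence; evaluation: percent inhibition of calcium signal; also added: ATP as calcium-mobilizing challenge; repeats: one well per compound; control set: ATP-challenged DMSO wells low, unchallenged DMSO wells high; compound: single nominal dose of 5.6 µM per compound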
TAAR1 antag: human TAAR1 antagonism; Q96RJ0; CHO RD-HGA16 TAAR1, Fluo-8 calcium fluorescence, antagonist; inhibition, % at 3 µM; 1.5% of 360,000 active; AID 624466;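 active = inhibition above a per-plate cutoff, the mean inhibition of test compounds on that plate plus 3 SD, cut at about 49% in these data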;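 note: 0% = DMSO plus EC80 beta-PEA response and 100% = DMSO alone without agonist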
Target sequence (Q96RJ0 whole entry, looked up): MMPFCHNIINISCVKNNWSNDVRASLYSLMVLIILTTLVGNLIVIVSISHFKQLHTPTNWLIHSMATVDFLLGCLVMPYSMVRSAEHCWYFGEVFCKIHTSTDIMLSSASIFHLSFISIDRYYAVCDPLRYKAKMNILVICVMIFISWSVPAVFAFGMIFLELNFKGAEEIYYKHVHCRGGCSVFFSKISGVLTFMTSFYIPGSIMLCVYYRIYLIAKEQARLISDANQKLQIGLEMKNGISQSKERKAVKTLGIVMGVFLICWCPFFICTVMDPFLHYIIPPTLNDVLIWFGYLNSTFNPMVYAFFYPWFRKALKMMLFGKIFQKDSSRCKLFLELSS
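Test system: RD-HGA16 CHO cells with stable hTAAR1 and Gα16 / Probe or stimulus: EC80 β-phenethylamine stimulus / Times: seeding 17-24 h prior, 75-min 37 °C, 30-min RT dye loading / Detection: Fluo-8 calcium-sensitive fluorescence / Read-out basis: % inhibition scaled between DMSO and EC80 PEA controls / Repeats: singlicate, one well per test compound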
TAAR1 agonist: human TAAR1 agonism; Q96RJ0; CHO RD-HGA16 TAAR1, Fluo-8 calcium fluorescence; vehicle wells 0%, saturating PEA agonist 100%; activation, % at 3 µM; 0.99% of 360,000 active;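 active = activation above the mean activation of all test compounds in the run plus 3 SD, cut at about 38% in these data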
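Signal – calcium-sensitive Fluo-8 signal, excitation 470-495, emission 515-575 nm · System – RD-HGA16 (CHO) cells co-expressing Gα16 and hTAAR1 · Incubation – 17-24 h seeding, 75 min 37 °C dye, 30 min RT · Compound dosing – 3 µM single concentration · Repeats – no replicates (n 1)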
OX1R antag-2: blocks the human orexin 1 receptor | O43613 | CHO/OX1R cells, Fluo-8 calcium fluorescence, orexin A | inhibition, % at 5 µM | 0.43% of 330,000 active;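 active = inhibition above its plate's threshold, mean inhibition of all tested compounds on the plate plus 3 SD, cut at about 37% in these data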;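 note: 0% = orexin A challenge wells and 100% = SB-334867-A antagonist wells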
OX1R HTRF confirm: OX1R (human) antagonism, HTRF confirmed; OX1R-expressing cells, HTRF antagonist assay; 49% of 1,800 active; shares compounds with OX1R antag-1; inhibition, % at 6.6 µM; in the data active = inhibition above about 55%;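 note: CHO cells expressing OX1R stimulated with orexin A at about EC80; 0% = agonist challenge alone and 100% = reference antagonist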
CHO-K1 HTRF: signal in parental CHO-K1 cells, OX1R antagonist counter-screen; HTRF counterscreen; AID 493232; inhibition, % at 6.6 µM; shares compounds with OX1R antag-1; 48% of 1,800 active; in the data active = inhibition above about 17%;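 note: 0% = agonist challenge with vehicle and 100% = vehicle alone without agonist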
Starred values were filed as active, the others as inactive; . = no result shown. Compounds with a hit are over-represented: about 4% of the library has one in this group of screens.

SMILES	OX1R antag-1	CHO parental Ca	TAAR1 antag	TAAR1 agonist	OX1R antag-2	OX1R HTRF confirm	CHO-K1 HTRF
O=C(N=Nc1c(O)[nH]c2ccccc12)c1cccs1	108*	-16	26	0	5	101*	18*
CCCN1CCN(CCCNC(=O)CN2C(=O)c3cccnc3Oc3ccc(C)cc32)CC1	16	-11	-15	3	-19	.	.
C#CCOc1ccc(C2C(C#N)=C(N)Oc3cc(O)ccc32)cc1 (stereo not given)	16	0	5	2	-9	.	.
Cn1cnnc1SCc1ccc(C(=O)N=Nc2c(O)n(C)c3ccccc23)cc1	139*	-19	-5	6	-15	54	62*
COc1cc(C#Cc2c(C=O)n(C)c3ccccc23)cc(OC)c1	1	-11	-5	1	-5	.	.
Cn1ccnc1Sc1ccc(C(N)=O)cc1[N+](=O)[O-]	94*	5	-16	0	4	38	32*
NS(=O)(=O)c1ccc(O)c(NC(=O)c2ccc([N+](=O)[O-])o2)c1	125*	-8	-14	0	-12	48	61*
CCC(C)(C)c1ccc(OCCCC[n+]2ccc(C)cc2)c(C(C)(C)CC)c1	20	24	0	33	27	.	.
O=C(c1ccco1)N1CCN(C(=O)C2CCN(S(=O)(=O)c3cccc4nsnc34)CC2)CC1	100*	-3	3	4	-10	30	47*
CC(CCc1ccccc1)NC(=O)CCC(=O)N1CCC(C(=O)O)CC1 (stereo not given)	-2	-6	-17	9	-9	.	.
O=C(CS(=O)c1ccc(C(F)(F)F)cc1[N+](=O)[O-])Oc1ccccc1 (stereo not given)	86*	-14	3	4	-7	47	13
O=C(CSc1nnc2nnc3ccccc3n12)N1CCOCC1	94*	-1	-7	1	2	72*	103*
O=C(CN1C(=O)C2CC=CCC2C1=O)NCC(=O)Nc1ccc(F)c(F)c1 (stereo not given)	16	-6	-10	2	-4	.	.
CCC(C)NC(=O)C(Cc1ccccc1)NS(=O)(=O)c1cccc2nsnc12 (stereo not given)	153*	-18	-16	5	2	55*	-4
O=C(NCc1cccnc1)c1ccc([N+](=O)[O-])o1	37	-1	9	1	1	.	.
CC(=O)c1nnn(-c2ccc([N+](=O)[O-])cc2)c1C	123*	-4	16	2	-11	42	59*
O=C(CCS(=O)(=O)c1cccs1)Nc1ccc(C(=O)NCc2ccccc2)cc1	10	3	10	6	-11	.	.
COC(=O)C1CCN(C2=C(NS(=O)(=O)c3ccc(Cl)cc3)C(=O)c3ccccc3C2=O)CC1	98*	-8	-42	-3	-27	46	59*
c1csc(-c2nnc(-c3ccc(N4CCOCC4)cc3)o2)c1	77*	-10	0	3	14	83*	12
CC(C)c1nn2c(N)c(/C=C3\C=Nc4ccccc43)c(=O)nc2s1	82*	-11	18	5	2	66*	9
N/C(=N\OC(=O)c1ccc([N+](=O)[O-])cc1)c1cccnc1	30	-14	1	3	-9	.	.
CCN1C[C@@H]2[C@@H]3C(=O)N(C)C(=O)[C@@H]3[C@](Cc3ccccc3)(C1=O)N2C(=O)c1ccc(F)cc1	.	.	-3	19	.	.	.
COc1ccc(N(CC(=O)N2CCc3ccccc3C2)S(=O)(=O)c2c(C)[nH]c(=O)[nH]c2=O)cc1	10	-2	-8	1	-10	.	.
O=c1c([N+](=O)[O-])cccn1Cc1ccccc1Cl	79*	-8	5	1	-8	45	27*
O=C(CSc1nc2ccccc2s1)N/N=C/c1cc([N+](=O)[O-])ccc1O	10	-15	-6	0	-29	.	.
O=C(CSc1nnnn1-c1ccccc1)Nc1ccc(Cl)cc1	11	-8	-9	4	-2	.	.
CN(Cc1ccccc1)C(=O)CN1C(=O)c2ccccc2C1=O	7	-2	-3	2	-27	.	.
COc1cccc(/C=N/NC(=O)C(=O)Nc2ccccc2OC(F)(F)C(F)F)c1O	97*	-14	26	10	-2	93*	9

Compound activity deposited in PubChem by The Scripps Research Institute Molecular Screening Center.
